Measured values reported in ChEMBL document CHEMBL3808334, “Synthesis and in vitro evaluation of novel triazine analogues as anticancer agents and their interaction studies with bovine serum albumin” (Eur J Med Chem, 2016).

Tests used:
Type in all cases: functional
[1] = tested on: HT-29; experiment: Growth inhibition of human HT-29 cells incubated for 48 hrs by sulforhodamine B assay; conditions: HT-29, 48 h
Method in brief: (§1)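 Cells were plated at 5,000–40,000 per well according to doubling time and preincubated 24 h at 37 °C in 5% CO2; time-zero plates were then TCA-fixed. Five concentrations (10-fold or ½-log dilutions, DMSO stock) were incubated 48 h. Cells were TCA-fixed, stained with 0.4% SRB and read at 515 nm. GI50 was taken where [(Ti−Tz)/(C−Tz)]×100 = 50.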

[2] = Growth inhibition of human IGROV1 cells assessed as cell growth at 10 uM incubated for 48 hrs by sulforhodamine B assay; conditions: IGROV-1, 48 h, read-out: Activity
[3] = Growth inhibition of human SF268 cells assessed as cell growth at 10 uM incubated for 48 hrs by sulforhodamine B assay; conditions: SF-268, 48 h, read-out: Activity
[4] = tested on: SK-MEL-2; experiment: Growth inhibition of human SK-MEL-2 cells assessed as cell growth at 10^-6 M incubated for 48 hrs by sulforhodamine B assay; conditions: SK-MEL-2, 48 h, read-out: Activity
[5] = Growth inhibition of human OVCAR5 cells incubated for 48 hrs by sulforhodamine B assay; conditions: OVCAR-5, 48 h; method in brief: as §1
[6] = Growth inhibition of human SF268 cells assessed as cell growth at 10^-6 M incubated for 48 hrs by sulforhodamine B assay; conditions: SF-268, 48 h, read-out: Activity
[7] = tested on: T47D; experiment: Growth inhibition of human T47D cells assessed as cell growth at 10^-5 M incubated for 48 hrs by sulforhodamine B assay; conditions: read-out: Activity
[8] = Growth inhibition of human HOP92 cells assessed as cell growth at 10^-8 M incubated for 48 hrs by sulforhodamine B assay; conditions: HOP-92, 48 h, read-out: Activity
[9] = Growth inhibition of human HOP62 cells assessed as cell growth at 10^-8 M incubated for 48 hrs by sulforhodamine B assay; conditions: HOP-62, 48 h, read-out: Activity
[10] = Growth inhibition of human SF295 cells assessed as cell growth at 10^-6 M incubated for 48 hrs by sulforhodamine B assay; conditions: SF-295, 48 h, read-out: Activity
[11] = tested on: NCI/ADR-RES; experiment: Growth inhibition of human NCI/ADR-RES cells assessed as cell growth at 10^-5 M incubated for 48 hrs by sulforhodamine B assay; conditions: read-out: Activity
[12] = tested on: A498; experiment: Growth inhibition of human A498 cells assessed as cell growth at 10^-4 M incubated for 48 hrs by sulforhodamine B assay; conditions: A498, 48 h, read-out: Activity
Method in brief: (§2)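 Five-dose assay: five concentrations from 10-fold or ½-log serial dilutions. Cells are plated at 5,000–40,000 per well according to doubling time, grown 24 h, then exposed 48 h at 37 °C, 5% CO₂. Fixed with cold 50% TCA (final addition) for 60 min at 4 °C and stained with 0.4% SRB in 1% acetic acid. Bound dye is solubilized in 10 mM Tris base and read at 515 nm. GI₅₀ is where [(Ti−Tz)/(C−Tz)]×100 = 50, with a time-zero plate as Tz.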

[13] = tested on: NCI-H522; experiment: Growth inhibition of human NCI-H522 cells assessed as cell growth at 10^-7 M incubated for 48 hrs by sulforhodamine B assay; conditions: NCI-H522, 48 h, read-out: Activity
[14] = tested on: CCRF-CEM; experiment: Growth inhibition of human CCRF-CEM cells incubated for 48 hrs by sulforhodamine B assay
Method in brief: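 Leukemia line in the five-dose format: five concentrations from 10-fold or ½-log serial dilutions. Plated at 5,000–40,000 cells per well, preincubated 24 h, then compound added for 48 h at 37 °C, 5% CO₂. Sulforhodamine B absorbance read at 515 nm. Growth is computed against time-zero (Tz) and control (C) readings; GI₅₀ is where [(Ti−Tz)/(C−Tz)]×100 = 50.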

[15] = Growth inhibition of human SKOV3 cells assessed as cell growth at 10^-8 M incubated for 48 hrs by sulforhodamine B assay; conditions: SK-OV-3, 48 h, read-out: Activity
[16] = Growth inhibition of human BT549 cells assessed as cell growth at 10^-5 M incubated for 48 hrs by sulforhodamine B assay; conditions: BT-549, 48 h, read-out: Activity; method in brief: as §2
[17] = Growth inhibition of human SKOV3 cells assessed as cell growth at 10^-6 M incubated for 48 hrs by sulforhodamine B assay; conditions: SK-OV-3, 48 h, read-out: Activity
[18] = tested on: M14; experiment: Growth inhibition of human M14 cells assessed as cell growth at 10 uM incubated for 48 hrs by sulforhodamine B assay; conditions: M14, 48 h, read-out: Activity
[19] = Growth inhibition of human MOLT4 cells incubated for 48 hrs by sulforhodamine B assay; conditions: MOLT-4, 48 h; method in brief: as §1
[20] = tested on: EKVX; experiment: Growth inhibition of human EKVX cells assessed as cell growth at 10^-7 M incubated for 48 hrs by sulforhodamine B assay; conditions: read-out: Activity
Method in brief: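 Cells seeded at 5,000–40,000/well according to doubling time and preincubated 24 h at 37 °C, 5% CO2. Time-zero plates were TCA-fixed. DMSO concentrate was diluted in medium with 50 µg/ml gentamicin to give five concentrations (10-fold or ½ log steps), then exposed 48 h. Cells were TCA-fixed, stained with 0.4% SRB and read at 515 nm. Percent growth was taken against time-zero and control; GI50, TGI and LC50 derived.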

[21] = Growth inhibition of human HL-60(TB) cells assessed as cell growth at 10^-6 M incubated for 48 hrs by sulforhodamine B assay; conditions: HL-60, 48 h, read-out: Activity
Method in brief: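 Cells plated at 5,000–40,000/well according to doubling time and preincubated 24 h at 37 °C, 5% CO₂, with time-zero plates TCA-fixed. Drugs were kept as DMSO concentrates at 400× the top concentration and diluted in medium with 50 µg/ml gentamicin. Five 10-fold or ½-log dilutions were run for 48 h, followed by SRB staining and A515. Percent growth = (Ti−Tz)/(C−Tz)×100, or (Ti−Tz)/Tz×100 when Ti<Tz.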

[22] = tested on: M14; experiment: Growth inhibition of human M14 cells assessed as cell growth at 10^-6 M incubated for 48 hrs by sulforhodamine B assay; conditions: M14, 48 h, read-out: Activity
[23] = read-out: LC50 (the source's name)
[24] = read-out: pLC50 (the source's name) (converted)

Work on `c1ccc(-c2nc(Nc3ccc(-c4nc5ccccc5[nH]4)cc3)nc(N3CCOCC3)n2)cc1` yielded a GI50 ([1]; read-out: GI50) of 0.645 µM, a CC50 [1, 23] of 6.45 µM and a TGI ([1]; read-out: TGI) of 2.19 µM. The GI50 ([1]; read-out: pGI50 (converted)) was 0.646 µM, the CC50 [1, 24] was 6.46 µM and the TGI ([1]; read-out: pTGI (converted)) was 2.19 µM. It also gave a growth at 10 µM [2] of -38.1%, a growth at 10 µM [3] of -43.4% and a growth at 1 µM [4] of 106%. It also gave a GI50 ([5]; read-out: GI50) of 2.16 µM, a CC50 [5, 23] of 7.49 µM and a TGI ([5]; read-out: TGI) of 4.02 µM. For the same compound, the GI50 ([5]; read-out: pGI50 (converted)) was 2.14 µM, the CC50 [5, 24] was 7.41 µM and the TGI ([5]; read-out: pTGI (converted)) was 3.98 µM. For the same compound, the growth at 1 µM [6] was 86%, the growth at 10 µM [7] was -56% and the growth at 0.01 µM [8] was 93%. The growth at 0.01 µM [9] was 92%, the growth at 1 µM [10] was 64% and the growth at 10 µM [11] was -28%. The growth at 100 µM [12] was -100%, the growth at 0.1 µM [13] was 101% and the GI50 ([14]; read-out: GI50) was 0.544 µM. The CC50 [14, 23] was > 100 µM, the TGI ([14]; read-out: TGI) was 3.12 µM and the GI50 ([14]; read-out: pGI50 (converted)) was 0.55 µM. The CC50 [14, 24] was > 100 µM, the TGI ([14]; read-out: pTGI (converted)) was 3.09 µM and the growth at 0.01 µM [15] was 95%. It also gave a growth at 10 µM [16] of -69%, a growth at 1 µM [17] of 104% and a growth at 10 µM [18] of -80.7%. For the same compound, the GI50 ([19]; read-out: GI50) was 1.33 µM, the CC50 [19, 23] was 9.35 µM and the TGI ([19]; read-out: TGI) was 3.53 µM. It also gave a GI50 ([19]; read-out: pGI50 (converted)) of 1.32 µM, a CC50 [19, 24] of 9.33 µM and a TGI ([19]; read-out: pTGI (converted)) of 3.55 µM. For the same compound, the growth at 0.1 µM [20] was 88%, the growth at 1 µM [21] was -7% and the growth at 1 µM [22] was 69%.

With `Fc1ccc(-c2nc(Nc3ccc(-c4nc5ccccc5[nH]4)cc3)nc(N3CCOCC3)n2)cc1` the GI50 ([1]; read-out: GI50) was 2.23 µM, the CC50 [1, 23] was > 100 µM and the TGI ([1]; read-out: TGI) was 5.39 µM. The GI50 ([1]; read-out: pGI50 (converted)) was 2.24 µM, the CC50 [1, 24] was > 100 µM and the TGI ([1]; read-out: pTGI (converted)) was 5.37 µM. The growth at 10 µM [2] was 33.7%, the growth at 10 µM [3] was 34.1% and the growth at 1 µM [4] was 99%. For the same compound, the GI50 ([5]; read-out: GI50) was 2.7 µM, the CC50 [5, 23] was > 100 µM and the TGI ([5]; read-out: TGI) was 8.9 µM. The GI50 ([5]; read-out: pGI50 (converted)) was 2.69 µM, the CC50 [5, 24] was > 100 µM and the TGI ([5]; read-out: pTGI (converted)) was 8.91 µM. It also gave a growth at 1 µM [6] of 89%, a growth at 10 µM [7] of -50% and a growth at 0.01 µM [8] of 96%. It also gave a growth at 0.01 µM [9] of 98%, a growth at 1 µM [10] of 72% and a growth at 10 µM [11] of 10%. The growth at 100 µM [12] was -96%, the growth at 0.1 µM [13] was 97% and the GI50 ([14]; read-out: GI50) was 3.11 µM. The CC50 [14, 23] was > 100 µM, the TGI ([14]; read-out: TGI) was > 100 µM and the GI50 ([14]; read-out: pGI50 (converted)) was 3.09 µM. The CC50 [14, 24] was > 100 µM, the TGI ([14]; read-out: pTGI (converted)) was > 100 µM and the growth at 0.01 µM [15] was 99%. It also gave a growth at 10 µM [16] of -53%, a growth at 1 µM [17] of 101% and a growth at 10 µM [18] of -7.64%. The GI50 ([19]; read-out: GI50) was 2.15 µM, the CC50 [19, 23] was > 100 µM and the TGI ([19]; read-out: TGI) was 6.13 µM. For the same compound, the GI50 ([19]; read-out: pGI50 (converted)) was 2.14 µM, the CC50 [19, 24] was > 100 µM and the TGI ([19]; read-out: pTGI (converted)) was 6.17 µM. For the same compound, the growth at 0.1 µM [20] was 91%, the growth at 1 µM [21] was 81% and the growth at 1 µM [22] was 95%.

With `c1ccc2[nH]c(-c3ccc(Nc4nc(N5CCCCC5)nc(N5CCOCC5)n4)cc3)nc2c1` the GI50 ([1]; read-out: GI50) was 2.44 µM, the CC50 [1, 23] was > 100 µM and the TGI ([1]; read-out: TGI) was 5.56 µM. The GI50 ([1]; read-out: pGI50 (converted)) was 2.45 µM, the CC50 [1, 24] was > 100 µM and the TGI ([1]; read-out: pTGI (converted)) was 5.62 µM. The growth at 10 µM [2] was 51.3%, the growth at 10 µM [3] was 33.8% and the growth at 1 µM [4] was 101%. For the same compound, the GI50 ([5]; read-out: GI50) was 4.06 µM, the CC50 [5, 23] was > 100 µM and the TGI ([5]; read-out: TGI) was 29.3 µM. The GI50 ([5]; read-out: pGI50 (converted)) was 4.07 µM, the CC50 [5, 24] was > 100 µM and the TGI ([5]; read-out: pTGI (converted)) was 29.5 µM. The growth at 1 µM [6] was 96%, the growth at 10 µM [7] was -46% and the growth at 0.01 µM [8] was 92%. The growth at 0.01 µM [9] was 96%, the growth at 1 µM [10] was 84% and the growth at 10 µM [11] was 28%. The growth at 100 µM [12] was -90%, the growth at 0.1 µM [13] was 97% and the GI50 ([14]; read-out: GI50) was 3.25 µM. For the same compound, the CC50 [14, 23] was > 100 µM, the TGI ([14]; read-out: TGI) was > 100 µM and the GI50 ([14]; read-out: pGI50 (converted)) was 3.24 µM. For the same compound, the CC50 [14, 24] was > 100 µM, the TGI ([14]; read-out: pTGI (converted)) was > 100 µM and the growth at 0.01 µM [15] was 97%. It also gave a growth at 10 µM [16] of -35%, a growth at 1 µM [17] of 102% and a growth at 10 µM [18] of -24.5%. For the same compound, the GI50 ([19]; read-out: GI50) was 2.73 µM, the CC50 [19, 23] was > 100 µM and the TGI ([19]; read-out: TGI) was 7.89 µM. For the same compound, the GI50 ([19]; read-out: pGI50 (converted)) was 2.75 µM, the CC50 [19, 24] was > 100 µM and the TGI ([19]; read-out: pTGI (converted)) was 7.94 µM. The growth at 0.1 µM [20] was 93%, the growth at 1 µM [21] was 100% and the growth at 1 µM [22] was 93%.
